Test results reported in ChEMBL document CHEMBL2385029, “Cytotoxic activities of substituted 3-(3,4,5-trimethoxybenzylidene)-1,3-dihydroindol-2-ones and studies on their mechanisms of action” (Eur J Med Chem, 2013).
One block for each compound: values may come before it. Calls of active or inactive are those of the source. The rule behind the calls is not given here.

Key:
[1] = Cytotoxicity against human colon cancer cells after 48 hrs; type: functional; conditions: Cancer cell lines
Summary of the method: (§1)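 NCI 60-cell panel, values averaged per subpanel. Compounds were dissolved in DMSO and first screened at a single 10⁻⁵ M dose. Active ones then went to five concentrations at ten-fold dilutions, top 10⁻⁴ M (10⁻³ M for some), with 48 h exposure.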

[2] = Cytotoxicity against human CNS cancer cells after 48 hrs; type: functional; conditions: Cancer cell lines; summary of the method: as §1
[3] = Cytotoxicity against human leukemia cells after 48 hrs; type: functional; conditions: Leukemia cell
[4] = Cytotoxicity against human NSCLC cells after 48 hrs; type: functional; summary of the method: as §1
[5] = Inhibition of nox4 expression in human B1647 cells at 10 uM after 24 hrs by Western blot analysis relative to control; type: functional
Summary of the method: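 B1647 cells treated 24 h at 10 µM. Lysates (40 µg protein per lane) run on 10% SDS-PAGE and transferred to nitrocellulose. Blots probed with anti-Nox4, with β-tubulin as loading control, and detected by chemiluminescence. Bands quantified by densitometry in arbitrary units relative to control; three independent experiments.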

[6] = biological target: T1, NADPH oxidase 4 (Homo sapiens) (UniProt Q9NPH5); experiment: Inhibition of NOX4 in human nox2 silenced B1647 cells assessed as reduction of ROS production at 50 nM after 20 mins by DCFH-DA fluorescence assay; type: cell-based; conditions: 5 or 10 uM, in the assay text read “at 5 or 10 uM after 30 mins” for “at 50 nM after 20 mins”
T1 sequence (whole entry): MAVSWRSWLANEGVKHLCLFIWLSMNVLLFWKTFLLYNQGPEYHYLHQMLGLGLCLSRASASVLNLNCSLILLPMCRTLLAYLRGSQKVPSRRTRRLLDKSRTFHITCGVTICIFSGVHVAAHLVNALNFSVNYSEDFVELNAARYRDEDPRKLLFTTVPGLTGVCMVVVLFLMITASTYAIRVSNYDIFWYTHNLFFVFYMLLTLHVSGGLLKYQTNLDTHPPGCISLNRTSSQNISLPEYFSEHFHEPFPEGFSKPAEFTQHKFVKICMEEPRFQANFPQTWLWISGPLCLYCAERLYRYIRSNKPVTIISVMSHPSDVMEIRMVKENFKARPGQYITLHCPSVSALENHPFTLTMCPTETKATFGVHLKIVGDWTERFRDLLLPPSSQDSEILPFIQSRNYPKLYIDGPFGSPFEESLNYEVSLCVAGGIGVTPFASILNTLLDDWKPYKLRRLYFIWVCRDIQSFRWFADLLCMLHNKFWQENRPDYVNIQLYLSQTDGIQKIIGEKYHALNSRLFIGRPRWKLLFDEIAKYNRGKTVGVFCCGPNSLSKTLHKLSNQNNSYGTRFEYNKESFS
Summary of the method: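 B1647 cells nucleofected with Nox2 siRNA or scrambled siRNA (final 50 nM), used after 24–48 h. Compound treatment for 30 min, then 5 µM DCFH-DA loading for 20 min at 37 °C and DCF fluorescence read. Scrambled cells served as control.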

[7] = biological target: T1, NADPH oxidase 4 (Homo sapiens); experiment: Inhibition of NOX4 in human B1647 cells assessed as reduction of ROS production after 20 mins by DCFH-DA fluorescence assay; type: cell-based; conditions: in the assay text read “after 30 mins” for “after 20 mins”
Summary of the method: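 B1647 cells given compound (DMSO) at 5 or 10 µM for 30 min, then at 1 × 10⁶/mL washed twice in PBS and loaded with 5 µM DCFH-DA for 20 min at 37 °C. DCF fluorescence read in multiwell plate; four independent experiments.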

B1647 = experiment: Cytotoxicity against human B1647 cells at 5 to 10 uM after 24 hrs by MTT assay; type: functional, cell-based
Summary of the method: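 B1647 human AML cells grown in IMDM with 5% human serum (37 °C, 5% CO2); 10⁶ cells per well in 1 mL exposed to 5 or 10 µM compound (DMSO) for 24 h. MTT 0.5 mg/mL added for 4 h at 37 °C, formazan dissolved overnight in 10% SDS/0.01 M HCl, A570 read. Four independent experiments.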

[8] = Cytotoxicity against human prostate cancer cells after 48 hrs; type: functional; conditions: Cancer cell lines; summary of the method: as §1
[9] = Cytotoxicity against human breast cancer cells after 48 hrs; type: functional; conditions: Cancer cell lines; summary of the method: as §1
[10] = Cytotoxicity against human renal cancer cells after 48 hrs; type: functional; conditions: Cancer cell lines
[11] = Cytotoxicity against human melanoma cells after 48 hrs; type: functional; conditions: Melanoma cell
[12] = Cytotoxicity against human ovarian cancer cells after 48 hrs; type: functional; conditions: Cancer cell lines; summary of the method: as §1
[13] = Inhibition of bovine brain tubulin assembly after 20 mins
Bos taurus = species on record: Bos taurus; experiment: Displacement of [3H]colchicine from bovine brain tubulin at 5 uM after 10 mins
[14] = read-out: LC50 (the source's name)

SMILES: COc1cc(/C=C2/C(=O)Nc3cc(C)c(O)cc32)cc(OC)c1OC
GI50 [1]: 4 µM | LC50 [1]: 53.7 µM | TGI [1]: 18.2 µM | GI50 [2]: 5.2 µM | LC50 [2]: 85.1 µM | TGI [2]: 25.7 µM | GI50 [3]: 1.8 µM | CC50 [3, 14]: 70.8 µM | GI50 [4]: 5.7 µM | TGI [4]: 31.6 µM | CC50 [4, 14]: 79.4 µM | fold change (FC) [5]: 0.64 | inhibition [6]: Active | inhibition [7]: Dose-dependent effect | Activity (B1647): Active | GI50 [8]: 3.9 µM | TGI [8]: 30.9 µM | CC50 [8, 14]: 91.2 µM | GI50 [9]: 2.5 µM | LC50 [9]: 74.1 µM | TGI [9]: 14.4 µM | GI50 [10]: 7.1 µM | LC50 [10]: 66.1 µM | TGI [10]: 25.1 µM | GI50 [11]: 3.6 µM | TGI [11]: 16.6 µM | CC50 [11, 14]: 53.7 µM | GI50 [12]: 7.1 µM | TGI [12]: 37.1 µM | CC50 [12, 14]: 87.1 µM | IC50 [13]: > 20 µM

SMILES: COc1cc(/C=C2\C(=O)Nc3ccc(Br)cc32)cc(OC)c1OC
GI50 [1]: 6.2 µM | GI50 [2]: 14.8 µM | TGI [2]: 56.2 µM | GI50 [3]: 2.1 µM | GI50 [4]: 9.5 µM | TGI [4]: 77.6 µM | fold change (FC) [5]: 0.86 | inhibition [6]: Active | inhibition [7]: Dose-dependent effect | Activity (B1647): Active | GI50 [8]: 11 µM | GI50 [9]: 3.2 µM | TGI [9]: 45.7 µM | GI50 [10]: 14.1 µM | TGI [10]: 75.9 µM | GI50 [11]: 10.2 µM | GI50 [12]: 17 µM | TGI [12]: 69.2 µM | IC50 [13]: > 20 µM

IC50 [13]: 6.1 µM | inhibition (Bos taurus): 35%
SMILES: COc1ccc2c(c1)/C(=C\c1cc(OC)c(OC)c(OC)c1)C(=O)N2

IC50 [13]: 3.3 µM | inhibition (Bos taurus): 31%
SMILES: COc1cc(/N=C2\C(=O)N(Cc3ccccc3)c3ccccc32)cc(OC)c1OC
